Data on seven compounds can be found in ChEMBL document CHEMBL2176913, “Haloarene derivatives of carbamazepine with reduced bioactivation liabilities: 2-monohalo and 2,8-dihalo derivatives” (J Med Chem, 2012).

Data set [1] has as its system Hepatocyte. As to the kind of experiment: Drug metabolism in Wistar rat hepatocytes assessed as ratio of O-sulfonate II metabolite level to parent compound level at 50 uM incubated for 6 hrs by HPLC and LC-MS/Ms method. In kind it is ADME, cell-based. A digest of the protocol:
(§1)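 Hepatocytes freshly isolated from male rat liver by two-step collagenase perfusion; only cells with ≥80% viability (trypan blue) were used. Cells at 2 × 10^6 cells/mL were shaken at 37 °C for 6 h with substrate at 50 μM, added in methanol (1% final volume). Reactions were stopped with acetonitrile. Metabolites were identified against authentic standards and by ESI LC–MS. Ratios are metabolite:parent compound.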

Data set [2] concerns Hepatocyte. As to the kind of experiment: Drug metabolism in Wistar rat hepatocytes assessed as ratio of O-sulfonate I metabolite level to parent compound level at 50 uM incubated for 6 hrs by HPLC and LC-MS/Ms method. In kind it is ADME, cell-based. A digest of the protocol:
as §1

Data set [3] deals with Hepatocyte. As to the kind of experiment: Drug metabolism in Wistar rat hepatocytes assessed as ratio of 10,11-epoxide metabolite level to parent compound level at 50 uM incubated for 6 hrs by HPLC and LC-MS/Ms method. In kind it is ADME, cell-based. The method, boiled down:
as §1

The subject of data set [4] is Hepatocyte. As to the kind of experiment: Drug metabolism in Wistar rat hepatocytes assessed as ratio of N-glucuronide metabolite level to parent compound level at 50 uM incubated for 6 hrs by HPLC and LC-MS/Ms method. In kind it is ADME, cell-based. The method, boiled down: as §1
Data set [5] concerns Hepatocyte. As to the kind of experiment: Drug metabolism in Wistar rat hepatocytes assessed as ratio of epoxide N-glucuronide metabolite level to parent compound level at 50 uM incubated for 6 hrs by HPLC and LC-MS/Ms method. Format: ADME, cell-based. A digest of the protocol: as §1
Data set [6] concerns Hepatocyte. As to the kind of experiment: Stability in Wistar rat hepatocytes assessed as metabolite formation at >200 uM incubated for 6 hrs by HPLC and LC-MS/Ms method. Format: ADME, cell-based. The method, boiled down:
(§2)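 Male rat hepatocytes were isolated by collagenase perfusion (≥80% viable) and suspended at 2 × 10^6 cells/mL. They were incubated 6 h at 37 °C with substrate at typically 50–1000 μM, added in methanol (1% final volume); one analogue was tested only at 50 and 200 μM, added in acetonitrile. The reaction was stopped with acetonitrile, and the supernatant was concentrated and analysed by HPLC-UV and ESI LC–MS.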

For data set [7], the system named is Hepatocyte. As to the kind of experiment: Stability in Wistar rat hepatocytes assessed as 10,11-epoxide N-glucuronide metabolite formation at 500 uM incubated for 6 hrs by HPLC and LC-MS/Ms method. In kind it is ADME, cell-based. The method, boiled down: as §2
For data set [8], the system named is Hepatocyte. The experiment in a line: Stability in Wistar rat hepatocytes assessed as 10,11-epoxide N-glucuronide metabolite formation at 200 uM incubated for 6 hrs by HPLC and LC-MS/Ms method. In kind it is ADME, cell-based. The method, boiled down:
as §2

Data set [9] relates to Liver microsomes. As to the kind of experiment: Stability in human liver microsomes assessed as dioxygenated metabolite formation at 50 uM incubated for 60 mins by HPLC and LC-MS/Ms method. In kind it is ADME, Microsome. As to conditions: 1 h; call rule not given here. The method, boiled down: (§3)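 Pooled human liver microsomes (150 donors, both sexes), 1 mg/mL protein, with substrate at 50 μM and NADPH at 1 mM. Incubated in 0.1 M potassium phosphate, pH 7.4, for 60 min at 37 °C; controls lacked NADPH. The reaction was stopped with ice-cold acetonitrile, and the supernatant was dried, reconstituted in methanol/water and analysed by HPLC-UV and ESI LC–MS (4000 Qtrap).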

The test system of data set [10] is Liver microsomes. The experiment in a line: Stability in human liver microsomes assessed as diol formation at 50 uM incubated for 60 mins by HPLC and LC-MS/Ms method. In kind it is ADME, Microsome. The settings on record: 1 h. A digest of the protocol:
as §3
For orientation: Liver microsomes are vesicles of endoplasmic reticulum, rich in cytochrome P450 enzymes.

The test system of data set [11] is Hepatocyte. As to the kind of experiment: Stability in Wistar rat hepatocytes assessed as 10,11-epoxide N-glucuronide metabolite formation at 1 mM incubated for 6 hrs by HPLC and LC-MS/Ms method. In kind it is ADME, cell-based. As to conditions: 1000 µM. The method, boiled down:
as §2

Data set [12] relates to Liver microsomes. As to the kind of experiment: Drug metabolism in human liver microsomes assessed as 10,11 epoxidation level at 50 uM incubated for 60 mins by HPLC and LC-MS/Ms method. In kind it is ADME, Microsome. The settings on record: 1 h. The method, boiled down:
as §3

Data set [13] relates to Hepatocyte. As to the kind of experiment: Drug metabolism in Wistar rat hepatocytes assessed as GSH adduct formation at 50 uM incubated for 6 hrs by HPLC and LC-MS/Ms method. Format: ADME, cell-based. The method, boiled down:
as §1

The nature of data set [14]: Drug metabolism in human liver microsomes assessed as compound turnover at 50 uM incubated for 60 mins by HPLC and LC-MS/Ms method. In kind it is ADME, Microsome. The settings on record: read-out: Drug metabolism. The method, boiled down:
as §3

In data set [15] the test system is Hepatocyte. As to the kind of experiment: Stability in Wistar rat hepatocytes assessed as 10,11-epoxide N-glucuronide metabolite formation at 100 uM incubated for 6 hrs by HPLC and LC-MS/Ms method. Format: ADME, cell-based. The method, boiled down:
as §2

Data set [16] concerns Liver microsomes. The experiment in a line: Stability in human liver microsomes assessed as oxidative defluorination at 50 uM incubated for 60 mins by HPLC and LC-MS/Ms method. As to conditions: 1 h. In kind it is ADME, Microsome. The method, boiled down:
as §3

As to `NC(=O)N1c2ccccc2C=Cc2cc(Br)ccc21`, the Stability entry in the data set with Hepatocyte [1] and in the data set on Hepatocyte [2] was “Stable” each time.

In the case of `NC(=O)N1c2ccccc2C=Cc2cc(Cl)ccc21`, the Ratio with Hepatocyte [3] is 0.21; in the data set with Hepatocyte [4], 2.04; in the data set on Hepatocyte [5], 0.11. Besides, the Stability entry in the data set on Hepatocyte [1], in the data set on Hepatocyte [6], in the data set on Hepatocyte [2] and in the data set with Hepatocyte [7] was “Stable” each time.

On to `NC(=O)N1c2ccccc2C=Cc2cc(F)ccc21`, for which the Ratio amounted to 0.28 with Hepatocyte [3], 0.784 in the data set with Hepatocyte [4], 0.41 with Hepatocyte [1] and 0.15 with Hepatocyte [5]. Further, the Stability entry with Hepatocyte [8], with Hepatocyte [6] and with Hepatocyte [2] was “Stable” in each case.

Regarding `NC(=O)N1c2ccccc2C=Cc2ccccc21` [CARBAMAZEPINE], the Stability entry with Liver microsomes [9], in the data set on Liver microsomes [10], in the data set with Hepatocyte [11] and with Hepatocyte [6] was “Stable” each time. In addition, the Ratio with Hepatocyte [3] worked out at 0.52; in the data set with Hepatocyte [4] it was 0.63; in the data set with Hepatocyte [1], 0.32; in the data set on Hepatocyte [5] it was 0.24; in the data set on Hepatocyte [2], 0.08. For the same compound, the Drug metabolism entry in the data set with Liver microsomes [12] and in the data set on Hepatocyte [13] was “Active” throughout. Also, in [14], the metabolised at 1 h, 50 µM is 1%.

For the compound `NC(=O)N1c2ccc(Cl)cc2C=Cc2cc(Cl)ccc21`, the Ratio was 0.14 with Hepatocyte [3], 0.22 in the data set with Hepatocyte [4] and 0.21 in the data set with Hepatocyte [5]. Also, the Stability entry in the data set on Hepatocyte [1], with Hepatocyte [8], in the data set with Hepatocyte [6] and with Hepatocyte [2] was “Stable” each time.

In the case of `NC(=O)N1c2ccc(Br)cc2C=Cc2cc(Br)ccc21`, the Ratio in the data set with Hepatocyte [3] is reported as 0.19; in the data set on Hepatocyte [4], 0.27. The Stability result in the data set with Hepatocyte [1], with Hepatocyte [6], with Hepatocyte [15] and in the data set with Hepatocyte [2] was “Stable” in each case.

Consider `NC(=O)N1c2ccc(F)cc2C=Cc2cc(F)ccc21`, for which the Stability entry in the data set on Liver microsomes [9], in the data set with Hepatocyte [1], with Liver microsomes [10], in the data set on Hepatocyte [6], in the data set on Hepatocyte [2] and in the data set with Liver microsomes [16] was “Stable” throughout. Besides, the Stability entry in the data set with Hepatocyte [7] is listed as “Stable”. Moreover, the Ratio in the data set with Hepatocyte [3] was determined as 0.07; in the data set on Hepatocyte [4], 0.18; in the data set with Hepatocyte [5] it was 0.02. Moreover, the Drug metabolism entry with Liver microsomes [12] is given as “Active”. Moreover, the metabolised at 1 h, 50 µM in data set [14] was found to be 1%.
